Data from PMC6863055 (Dalton transactions (Cambridge, England : 2003), 2019).
Read-outs that look alike come from different tables or passages of the source. Marks after values point to notes of the source that are not given here.

What was measured:
[1] = Metabolic stability in mouse liver microsomes; format: in vitro ADME; conditions: murine liver microsomes
Procedure, shortened: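 Male ICR/CD-1 mouse liver microsomes (0.25 mg) in 50 mM Tris pH 7.5 with test compound at 2 µM final (DMSO stock). Incubated at 37 °C with shaking and an NADPH-regenerating system (NADP, glucose-6-phosphate, G6P dehydrogenase). Time points were quenched with acetonitrile, 0.2% formic acid and tolbutamide internal standard; the T0 sample was quenched before compound or cofactors were added. Parent was measured by LC-MS/MS (223.1→180.1). Half-life = 0.693/slope of ln % remaining versus time.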

[2] = Metabolic stability in mouse hepatocytes; format: in vitro ADME
Procedure, shortened: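 Murine hepatocytes (1×10^6/mL) incubated with test compound (2 µM final, DMSO stock) for 0–240 min at 37 °C, 5% CO2. Reactions were quenched with two volumes of acetonitrile containing 0.15% formic acid and tolbutamide internal standard, then analysed by LC-MS/MS. % remaining is relative to T0. Half-life = 0.693/slope of ln % remaining versus time; CLint was taken from the slope of ln peak-area ratio versus time.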

[3] = Formation constants with Cu2+; format: binding; conditions: Cu^2+, I=0.15 M NaCl, T=298 K
[4] = Formation constants with Zn2+; format: binding; conditions: Zn^2+; I=0.15 M NaCl, T=298 K
Procedure, shortened: (§1)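 Complexes were studied by direct pH-potentiometric titration at 1:1 and 2:1 metal-to-ligand ratios, with 150–200 data pairs and 1 min equilibration per point. With metal in excess, titration continued until precipitate appeared (pH 7–9). Samples were at 25 °C, 0.15 M NaCl, under N2, with a calibrated electrode and [H+] corrected by the Irving method.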

[5] = tested on: FRDA cells; conditions: at 125 nM; toxicity induced by BSO in FRDA cells; ref [5]; cited from earlier work
[6] = Formation constants with Mg2+; format: binding; conditions: Mg^2+; I=0.15 M NaCl, T=298 K
Procedure, shortened: as §1

[7] = Formation constants with Ca2+; format: binding; conditions: Ca^2+; I=0.15 M NaCl, T=298 K
Procedure, shortened: as §1

[8] = Protonation constants by pH-potentiometric titration; format: physicochemical
Procedure, shortened: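 Test compound (2.28 mM) titrated directly with standardized NaOH over pH 1.80–12.00. Samples were 6.00 mL, thermostatted at 25 °C, held at 0.15 M NaCl, stirred under N2. The electrode was calibrated with KH-phthalate (pH 4.005) and borax (pH 9.177) buffers. [H+] was obtained by the Irving method (pKw 13.820). Protonation constants come from fitting the pH-potentiometric data.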

[9] = ref [51], [52]; cited from earlier work
[10] = Cu^2+, cited from earlier work; for log β [ML]/[M][L]: I=0.5 M, NaNO3, ref [57]
[11] = I=0.15 M, NaClO4; ref [45]; cited from earlier work
[12] = Mg^2+; I=0.5 M, KNO3; ref [53]; cited from earlier work
[13] = Zn^2+, cited from earlier work
[14] = Ca^2+, I=0.1 M, NaNO3, ref [54], cited from earlier work

Oc1cc2nc(c1)CNCCNCCNC2 [L2, 3,6,9,15-tetraazabicyclo[9.3.1]penta-deca-1(15),11,13-trien-13-ol]
% of molecule retained at termination of the experiment ([1]; NADPH regenerating system, 2 µM): 65%
in vitro half-life ([1]; NADPH regenerating system, 2 µM, substrate depletion): greater than 120 min
clearance classification ([1]; Phase I): low-moderate clearance
calculated Clint ([2]; murine hepatocytes): < 0.02 µL/min/million cells
clearance classification ([2]; murine hepatocytes): low clearance
half-life ([2]; murine hepatocytes 1×10^6/mL, 2 µM, 0–240 min): greater than 240 min
% depleted over the time course of the experiment ([2]; murine hepatocytes, 0–240 min): 2–9%
log β [MHL]/[M][L][H^+] [3]: 25.79(3)
log β [ML]/[M][L] [3]: 19.16(11)
log β [ML]/[M][L][OH^−] [3]: 8.55(13)
log β [MH2L]/[M][L][H^+]^2 ([3]; determined by direct UV-vis titration): 28.38(5)^a
log β [MH2L]/[M][L][H^+]^2 [4]: 25.72(7)
log β [MHL]/[M][L][H^+] [4]: 23.02(3)
log β [ML]/[M][L] [4]: 17.18(7)
log β [ML]/[M][L][OH^−] [4]: 8.92(9)
quenching of radical based toxicity [5]: 100%
log β [MHL]/[M][L][H^+] [6]: 13.53(2)
log β [ML]/[M][L] [6]: 4.96(1)
log β [MHL]/[M][L][H^+] [7]: 13.66(5)
isoelectric point (pI) [8]: 10.31
log K1^H (protonation constant) ([8]; I=0.15 M NaCl, T=298 K): 11.56(3)
log K2^H (protonation constant) ([8]; I=0.15 M NaCl, T=298 K): 9.05(5)
log K4^H (protonation constant) ([8]; I=0.15 M NaCl, T=298 K): 1.68(5)
∑ log KN-donors ([8]; I=0.15 M NaCl, T=298 K): 22.29
fraction of [H2(L2)]^+ species in solution ([8]; at biological pH): 97%

Oc1ccncc1 [4-pyridol]
acidity constant of aromatic -OH functionality [9]: 11.09

C1CNCCNCCNCCN1 [cyclen]
log β [ML]/[M][L] [10]: 23.3
log β [ML]/[M][L] ([10]; listed as Cyclen): 23.3^d
log K1^H (protonation constant) [11]: 10.66
log K2^H (protonation constant) [11]: 9.69
log K3^H (protonation constant) [11]: 1.41
∑ log KN-donors [11]: 21.76
log β [ML]/[M][L] [12]: 2.25^a
log β [ML]/[M][L] ([13]; ref [58]): 16.2^e
log β [ML]/[M][L] [14]: 3.12
log β [ML]/[M][L] ([14]; listed as Cyclen): 3.12^b

Oc1cccnc1 [3-pyridol]
acidity constant of aromatic -OH functionality [9]: 8.72

c1cc2nc(c1)CNCCNCCNC2 [L1, 3,6,9,15-tetraazabicyclo[9.3.1]penta-deca-1(15),11,13-triene]
log β [ML]/[M][L][OH^−] ([10]; previously described by others, ref [47], [57], [58], [62]): 7.48^c
log β [ML]/[M][L] ([13]; I=0.5 M, KNO3, ref [47]): 14.40^f
log β [ML]/[M][L][OH^−] ([13]; I=0.5 M, KNO3, ref [47]): 8.50^f
log β [ML]/[M][L] [6]: 4.04(2)
log K1^H (protonation constant) ([8]; I=0.15 M NaCl, T=298 K): 11.37 (1)
log K2^H (protonation constant) ([8]; I=0.15 M NaCl, T=298 K): 8.22(5)
∑ log KN-donors ([8]; I=0.15 M NaCl, T=298 K): 21.20
log K3^H (protonation constant) ([8]; I=0.15 M NaCl, T=298 K, for L2 and L3 the pyridol -OH): 1.61(5)
